# Measurements as given in ChEMBL document CHEMBL3861996, “Arylsulfonamide derivatives of (aryloxy)ethyl pyrrolidines and piperidines as α1-adrenergic receptor antagonist with uro-selective activity” (Bioorg Med Chem, 2016).
# Tests used:
# Rattus norvegicus [1] = organism: Rattus norvegicus; assay: Selectivity ratio of Ki for alpha2 adrenergic receptor in rat brain cerebral cortex membranes to Ki for alpha1 adrenergic receptor in rat brain cerebral cortex membranes; type: cell membranes
# Procedure, shortened: (§1)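 Rat cerebral cortex homogenized in ice-cold 50 mM Tris–HCl (pH 7.6), spun at 20,000 g for 20 min (0–4 °C), resuspended and spun again. Membranes incubated with 0.2 nM [3H]-prazosin (α1) or 2 nM [3H]-clonidine (α2) and seven to eight compound concentrations (10^-11 to 10^-4 M). Non-specific binding defined with 10 µM phentolamine (prazosin) or 10 µM clonidine (clonidine). Ended by GF/C filtration, counted by liquid scintillation. Run in duplicate; Ki from two independent experiments.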
# [2] = molecular target: T1, Adrenergic receptor alpha-1 (Rattus norvegicus, UniProt P15823+P23944+P43140); assay: Displacement of [3H]-Prazosin from alpha1 adrenergic receptor in rat brain cerebral cortex membranes by liquid scintillation counting analysis; type: cell membranes, Membrane; procedure, shortened: as §1
# T1 sequence (P15823 whole entry): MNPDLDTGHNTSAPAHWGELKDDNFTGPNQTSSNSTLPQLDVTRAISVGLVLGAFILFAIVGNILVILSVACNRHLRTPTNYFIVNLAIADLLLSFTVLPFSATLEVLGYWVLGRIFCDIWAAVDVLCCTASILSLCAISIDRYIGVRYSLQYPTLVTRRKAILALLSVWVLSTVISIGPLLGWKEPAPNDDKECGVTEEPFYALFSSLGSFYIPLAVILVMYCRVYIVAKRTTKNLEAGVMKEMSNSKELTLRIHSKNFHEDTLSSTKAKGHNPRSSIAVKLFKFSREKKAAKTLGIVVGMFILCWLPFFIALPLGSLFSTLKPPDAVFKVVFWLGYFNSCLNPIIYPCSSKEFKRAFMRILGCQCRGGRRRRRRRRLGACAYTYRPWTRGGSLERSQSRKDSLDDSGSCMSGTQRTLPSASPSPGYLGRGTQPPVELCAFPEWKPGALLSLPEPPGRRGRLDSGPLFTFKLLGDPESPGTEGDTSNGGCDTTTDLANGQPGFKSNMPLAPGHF
# T1 sequence (P23944 whole entry): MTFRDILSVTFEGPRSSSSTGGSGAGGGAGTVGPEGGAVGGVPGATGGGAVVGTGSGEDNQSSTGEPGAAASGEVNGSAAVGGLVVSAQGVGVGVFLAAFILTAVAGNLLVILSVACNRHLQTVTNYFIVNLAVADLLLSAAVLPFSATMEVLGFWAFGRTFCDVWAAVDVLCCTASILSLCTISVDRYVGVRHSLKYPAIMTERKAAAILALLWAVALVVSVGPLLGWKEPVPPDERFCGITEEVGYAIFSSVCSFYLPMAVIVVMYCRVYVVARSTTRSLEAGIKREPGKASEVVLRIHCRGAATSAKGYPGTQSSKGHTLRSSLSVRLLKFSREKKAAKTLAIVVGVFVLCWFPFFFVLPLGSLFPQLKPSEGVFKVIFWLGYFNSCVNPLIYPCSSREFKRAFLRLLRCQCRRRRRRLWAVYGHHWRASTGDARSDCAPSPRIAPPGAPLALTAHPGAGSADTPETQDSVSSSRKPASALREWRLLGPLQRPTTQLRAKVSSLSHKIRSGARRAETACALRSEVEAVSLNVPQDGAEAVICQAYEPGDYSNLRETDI
# T1 sequence (P43140 whole entry): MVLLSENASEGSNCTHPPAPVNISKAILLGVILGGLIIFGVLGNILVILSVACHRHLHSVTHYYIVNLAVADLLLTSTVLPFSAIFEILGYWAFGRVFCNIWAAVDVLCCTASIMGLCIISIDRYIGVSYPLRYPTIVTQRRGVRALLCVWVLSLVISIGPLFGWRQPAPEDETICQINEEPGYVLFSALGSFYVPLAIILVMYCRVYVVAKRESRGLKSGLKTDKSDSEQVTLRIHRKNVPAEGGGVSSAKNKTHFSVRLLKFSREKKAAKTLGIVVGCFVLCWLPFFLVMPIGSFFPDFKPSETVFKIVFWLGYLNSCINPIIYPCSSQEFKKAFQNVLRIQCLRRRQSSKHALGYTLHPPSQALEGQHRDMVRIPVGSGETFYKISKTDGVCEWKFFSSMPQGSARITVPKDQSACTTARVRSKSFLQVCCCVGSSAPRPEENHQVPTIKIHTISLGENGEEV
# [3] = molecular target: T2, Adrenergic receptor alpha-2 (Rattus norvegicus, UniProt P22086+P19328+P22909); assay: Displacement of [3H]-Clonidine from alpha2 adrenergic receptor in rat brain cerebral cortex membranes by liquid scintillation counting analysis; type: cell membranes, Membrane; procedure, shortened: as §1
# T2 sequence (P22086 whole entry): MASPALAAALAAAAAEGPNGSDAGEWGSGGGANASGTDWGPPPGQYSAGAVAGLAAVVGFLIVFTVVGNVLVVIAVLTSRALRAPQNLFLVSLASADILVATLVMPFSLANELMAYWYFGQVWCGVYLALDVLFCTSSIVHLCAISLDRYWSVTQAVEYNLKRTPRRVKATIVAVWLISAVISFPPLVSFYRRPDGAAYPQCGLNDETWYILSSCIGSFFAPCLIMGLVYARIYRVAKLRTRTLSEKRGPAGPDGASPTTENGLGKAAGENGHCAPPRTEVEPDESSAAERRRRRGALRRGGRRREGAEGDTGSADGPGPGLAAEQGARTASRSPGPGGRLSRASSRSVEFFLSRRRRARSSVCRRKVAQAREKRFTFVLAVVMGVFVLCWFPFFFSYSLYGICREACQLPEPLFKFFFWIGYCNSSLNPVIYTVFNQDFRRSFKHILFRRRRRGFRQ
# T2 sequence (P19328 whole entry): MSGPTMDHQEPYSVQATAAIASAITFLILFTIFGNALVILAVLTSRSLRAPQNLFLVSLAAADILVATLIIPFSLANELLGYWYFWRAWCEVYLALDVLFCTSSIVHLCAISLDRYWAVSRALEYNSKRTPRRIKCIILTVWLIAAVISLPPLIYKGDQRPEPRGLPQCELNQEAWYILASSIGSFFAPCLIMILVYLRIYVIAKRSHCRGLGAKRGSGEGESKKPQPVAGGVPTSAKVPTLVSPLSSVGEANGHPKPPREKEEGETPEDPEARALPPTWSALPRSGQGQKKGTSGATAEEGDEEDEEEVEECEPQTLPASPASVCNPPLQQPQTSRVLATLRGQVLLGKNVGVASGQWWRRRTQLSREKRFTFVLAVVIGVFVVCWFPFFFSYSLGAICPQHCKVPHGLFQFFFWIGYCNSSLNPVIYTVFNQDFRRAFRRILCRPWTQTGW
# T2 sequence (P22909 whole entry): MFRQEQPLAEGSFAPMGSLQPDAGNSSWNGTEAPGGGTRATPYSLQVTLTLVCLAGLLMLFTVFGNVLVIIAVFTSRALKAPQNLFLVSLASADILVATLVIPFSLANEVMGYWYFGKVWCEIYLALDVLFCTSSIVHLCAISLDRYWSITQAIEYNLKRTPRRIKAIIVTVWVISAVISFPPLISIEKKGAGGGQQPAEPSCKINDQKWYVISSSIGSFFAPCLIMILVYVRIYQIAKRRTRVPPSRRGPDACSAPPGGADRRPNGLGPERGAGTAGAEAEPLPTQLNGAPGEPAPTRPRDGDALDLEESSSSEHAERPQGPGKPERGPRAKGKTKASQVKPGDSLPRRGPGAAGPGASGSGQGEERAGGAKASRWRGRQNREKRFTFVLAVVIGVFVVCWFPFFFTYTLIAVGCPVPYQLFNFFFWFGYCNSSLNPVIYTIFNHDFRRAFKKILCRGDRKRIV
# [4] = molecular target: T3, Alpha-1B adrenergic receptor (Homo sapiens, UniProt P35368); assay: Intrinsic activity at human alpha1B adrenergic receptor expressed in CHOK1 cells co-expressing aequorin assessed as inhibition of agonist induced calcium mobilization preincubated for 15 mins followed by agonist addition measured for 20 secs in presence of coelenterazine H by luminescence assay; type: cell-based, CHO-K1
# T3 sequence (P35368 whole entry): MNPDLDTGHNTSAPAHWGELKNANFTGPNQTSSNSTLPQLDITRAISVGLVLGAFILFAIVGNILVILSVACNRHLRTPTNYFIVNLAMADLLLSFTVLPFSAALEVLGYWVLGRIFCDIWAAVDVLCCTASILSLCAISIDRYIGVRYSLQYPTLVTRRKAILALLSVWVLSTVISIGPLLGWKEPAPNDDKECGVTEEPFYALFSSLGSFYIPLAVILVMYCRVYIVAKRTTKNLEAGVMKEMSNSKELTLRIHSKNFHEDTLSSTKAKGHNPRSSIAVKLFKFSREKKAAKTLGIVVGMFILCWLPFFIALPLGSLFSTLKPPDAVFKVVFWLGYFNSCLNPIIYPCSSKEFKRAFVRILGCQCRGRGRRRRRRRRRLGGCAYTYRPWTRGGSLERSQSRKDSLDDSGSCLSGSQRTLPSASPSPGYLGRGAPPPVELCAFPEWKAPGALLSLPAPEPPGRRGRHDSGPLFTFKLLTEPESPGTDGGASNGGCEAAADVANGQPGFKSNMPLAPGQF
# Procedure, shortened: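 Frozen ready-to-use cells stably expressing α1B receptor and aequorin, resuspended in assay buffer with 5 µM coelenterazine h and rotated overnight at rt in the dark. Diluted to 5000 cells/20 µL. Agonist mode: cells injected onto ligands, light recorded 20 s. Antagonist mode: 15 min with compound at room temperature, then agonist at 3× EC80 final, light recorded 20 s. Mean EC50 from three experiments.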
# Rattus norvegicus [5] = assay: Hypotensive activity in normotensive anesthetized Wistar rat assessed as decrease in systolic blood pressure at 2 mg/kg, iv administered as single dose measured 60 mins post dose relative to control; type: functional; settings: 1 h
# Procedure, shortened: (§2)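 Male Wistar rats (200–250 g), groups of six, anaesthetized with thiopental 70 mg/kg ip. Left carotid artery cannulated with heparinized saline-filled tubing for pressure recording. Compounds dissolved in water and given once iv. Blood pressure taken at 0 min (control) and over 60 min afterward. Data as mean ± SEM, analysed by one-way ANOVA with Dunnett's test against 0 min.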
# Rattus norvegicus [6] = assay: Hypotensive activity in normotensive anesthetized Wistar rat assessed as decrease in diastolic blood pressure at 2 mg/kg, iv administered as single dose measured 60 mins post dose relative to control; type: functional; settings: 1 h; procedure, shortened: as §2
Ratio Ki (Rattus norvegicus [1]),Ki [2],Ki [3],EC50 [4],SMILES,inhibition in vivo at 2 mg/kg (Rattus norvegicus [5]),inhibition in vivo at 2 mg/kg (Rattus norvegicus [6])
8,241 nM,1944 nM,–,COc1ccccc1OCCN1CC[C@@H](NS(=O)(=O)c2cccc(Cl)c2F)C1,–,–
3,73 nM,194 nM,–,CC(C)Oc1ccccc1OCCN1CCC(NS(=O)(=O)c2cccc3cccnc23)CC1,–,–
7,133 nM,870 nM,–,CC(C)Oc1ccccc1OCCN1CCC(CNS(=O)(=O)c2cc(Cl)ccc2F)CC1,–,–
1,93 nM,131 nM,–,COc1ccccc1OCCN1CCC(NS(=O)(=O)c2cccc3cccnc23)CC1,–,–
9,67 nM,578 nM,–,CC(C)Oc1ccccc1OCCN1CCC(CNS(=O)(=O)c2cncc3ccccc23)CC1,–,–
> 109,92 nM,> 10000 nM,–,CC(C)Oc1ccccc1OCCN1CC[C@H](NS(=O)(=O)c2cccc(Cl)c2F)C1,–,–
4,34 nM,129 nM,–,COc1ccccc1OCCN1CCC(NS(=O)(=O)c2cc(Cl)ccc2F)CC1,–,–
8,289 nM,2354 nM,–,COc1ccccc1OCCN1CC[C@@H](NS(=O)(=O)c2cc(Cl)ccc2F)C1,–,–
4,106 nM,398 nM,–,CC(C)Oc1ccccc1OCCN1CC[C@@H](NS(=O)(=O)c2cc(Cl)ccc2F)C1,–,–
> 41,242 nM,> 10000 nM,–,CC(C)Oc1ccccc1OCCN1CC[C@H](NS(=O)(=O)c2cc(Cl)ccc2F)C1,–,–
5,77 nM,416 nM,–,CC(C)Oc1ccccc1OCCN1CCC(CNS(=O)(=O)c2ccc(F)cc2)CC1,–,–
1,131 nM,188 nM,–,CC(C)Oc1ccccc1OCCN1CCC(NS(=O)(=O)c2cccc(Cl)c2F)CC1,–,–
> 29,348 nM,> 10000 nM,–,COc1ccccc1OCCN1CC[C@H](NS(=O)(=O)c2cccc(Cl)c2F)C1,–,–
3,118 nM,293 nM,–,CC(C)Oc1ccccc1OCCN1CCC(NS(=O)(=O)c2cc(Cl)ccc2F)CC1,–,–
–,214 nM,> 10000 nM,–,COc1ccccc1OCCN1CC[C@H](NS(=O)(=O)c2cc(Cl)ccc2F)C1,–,–
–,–,–,0.13 nM,CCOc1ccccc1OCCN[C@H](C)Cc1ccc(OC)c(S(N)(=O)=O)c1 [TAMSULOSIN],11 to 17%,11 to 18%
2,176 nM,378 nM,–,CC(C)Oc1ccccc1OCCN1CC[C@@H](NS(=O)(=O)c2cccc(Cl)c2F)C1,–,–
